Bioassay records from PubChem BioAssay.
rCAG RNA binder – binds r(CAG) RNA repeats; r(CAG) RNA repeat, TO-PRO-1 dye displacement fluorescence; inhibition, % at 3 µM; AID 651821; 370,000 tested, 1.3% active;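 active means inhibition above the plate cutoff, the mean of all test compounds on that plate plus 3 SD, cut at about 35% in these data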;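 further: 0% = DMSO alone and 100% = 100 µM mitoxantrone as full dye displacement; higher means more dye released from RNA so lower well fluorescence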
ASAP1 inh – inhibitors of human ASAP1 ArfGAP activity; inhibition, % at 16.5 µM; Q9ULH1; 360,000 tested, 0.19% active; ASAP1-stimulated ARF1 GTP hydrolysis, GDP FP detection; AID 624377; in the data active means inhibition above about 25%;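 further: 0% = vehicle with enzyme and substrate and 100% = no enzyme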
Target sequence (Q9ULH1 325-724 limits assumed): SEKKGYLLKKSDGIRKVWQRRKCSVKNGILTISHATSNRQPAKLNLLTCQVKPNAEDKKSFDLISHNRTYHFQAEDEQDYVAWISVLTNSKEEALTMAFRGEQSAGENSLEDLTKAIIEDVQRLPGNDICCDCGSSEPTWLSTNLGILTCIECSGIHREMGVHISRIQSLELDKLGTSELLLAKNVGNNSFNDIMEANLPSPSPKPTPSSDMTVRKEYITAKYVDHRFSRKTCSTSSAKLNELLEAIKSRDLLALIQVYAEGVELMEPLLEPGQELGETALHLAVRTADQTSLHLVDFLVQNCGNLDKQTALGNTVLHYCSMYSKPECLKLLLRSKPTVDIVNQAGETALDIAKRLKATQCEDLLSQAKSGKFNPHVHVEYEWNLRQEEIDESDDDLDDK
NadD inh – inhibitors of Staphylococcus aureus NadD. purified NadD enzyme, colorimetric absorbance read-out. inhibition, % at 20 µM. 360,000 tested, 0.78% active. AID 602399; in the data active means inhibition above about 26%
ARFGAP1 inh – inhibits rat ARF GTPase activating protein 1. Q62848. inhibition, % at 16.5 µM. 360,000 tested, 0.26% active. Arfgap1-stimulated ARF1 GTP hydrolysis, GDP FP detection;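 active means inhibition above a per-plate limit, mean inhibition of low control wells plus 3 SD, cut at about 25% in these data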;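 further: 0% = DMSO wells with enzyme and 100% = wells lacking Arfgap1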
Target sequence (Q62848 1-136 limits assumed): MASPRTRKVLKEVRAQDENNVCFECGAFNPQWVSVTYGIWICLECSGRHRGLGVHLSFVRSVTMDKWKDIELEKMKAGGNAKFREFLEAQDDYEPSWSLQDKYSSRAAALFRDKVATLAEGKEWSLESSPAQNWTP
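Replicates: Single well per compound | Assay system: Truncated rat Arfgap1 GAP domain | Control set: No-Arfgap1 wells (100%) versus DMSO full-reaction wells (0%) | Times: Enzyme reaction 120 min at 25 °C after 20 min preincubation | Reagent: Human ARF1(Δ1-17)-GTP substrate | Measured by: Tracer-displacement fluorescence polarization with EDTA stop, 620/688 nm | Measure: Percent inhibition of Arfgap1-stimulated GTP hydrolysis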
rCAG bind conf – r(CAG) RNA repeat binding, confirmation. shares compounds with rCAG RNA binder. TO-PRO-1 dye displacement fluorescence. inhibition, % at 3 µM. 4,300 tested, 70% active. AID 652065;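 active means inhibition above a per-plate cutoff, the mean inhibition of sample wells plus 3 SD, cut at about 35% in these data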;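 further: loss of TO-PRO-1 fluorescence as compound displaces dye from 1x1 AA loop RNA; 0% = DMSO only wells and 100% = 100 µM mitoxantrone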
DNA CAG counter – counter-screen for rCAG RNA binders: DNA CAG dye complex inhibitors | shares compounds with rCAG RNA binder | d(CAG) DNA oligo TO-PRO-1 dye displacement, fluorescence | inhibition, % at 3 µM | 4,300 tested, 94% active;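 active means inhibition above its plate's cutoff, the mean test-well inhibition plus 3 SD, cut at about 4.8% in these data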;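 further: 0% = DNA dye mix with DMSO and 100% = 100 µM mitoxantrone; hits displace the dye from DNA and so lower well fluorescence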
DNA CAG DR – counter-screen for rCAG binders: inhibitors of DNA CAG TO-PRO-1 complex | shares compounds with rCAG RNA binder | 250 tested, 20% active | AID 686960 | DNA CAG/GTC duplex TO-PRO-1 dye displacement fluorescence | IC50, µM; in the data active means IC50 below about 10 µM
* marks the source's active call; other numbers are inactive results; i = inactive; · = no result shown. Compounds with a hit are over-represented: about 2.2% of the library has one in this group of screens.

SMILES	rCAG RNA binder	ASAP1 inh	NadD inh	ARFGAP1 inh	rCAG bind conf	DNA CAG counter	others
COCC(=O)N[C@H]1C[C@@H]2O[C@@H](CO)CC[C@@H]2O[C@@H]1CCc1ccc(-c2ccccc2)cc1	4.4	·	·	·	·	·
CSc1ccc(/C=C(\C(=O)O)c2ccc(S(=O)(=O)N3CCCCC3)s2)cc1	59.3*	9.2	6.1	-2.9	55.3*	19.6*
Cc1cc(/C=N/n2c(COc3ccccc3)nc3ccccc3c2=O)c(O)c([N+](=O)[O-])c1	65.5*	16.1	22.2	-5.3	62.6*	26.7*
Cn1c(=O)[nH]c2c(Br)nccc21	1.0	·	·	·	·	·
O=C(NCc1c(F)cccc1F)C1CCCN(c2ncccn2)C1 (stereo not drawn)	-1.2	·	·	·	·	·
CC(C)C[C@@H]1Cc2[nH][nH]c(=O)c2[C@H](C)O1	-0.7	3.6	-3.6	-3.1	·	·
CCOc1cccc(NC(=O)/C(C#N)=C\c2cn(CC(=O)O)c3ccccc23)c1	56.5*	9.1	15.1	11.3	55.9*	17.9*
O=C(O)COc1ccc(/C=N/NC(=O)/C(=C/C=C/c2ccccc2)NC(=O)c2ccccc2)cc1	53.3*	-1.2	13.5	1.3	43.0*	17.1*
COc1cc(/C=C(/C#N)C(=O)Nc2ccccc2)c(Br)cc1OCc1ccc(C(=O)O)cc1	46.1*	-4.7	18.6	1.8	72.7*	35.2*
Cc1ccc(S(=O)(=O)Oc2ccccc2/C=N/Nc2ccc(C(=O)O)cc2)cc1	50.1*	7.7	-8.4	-11.6	29.4	6.1*
Cc1ccc(S(=O)(=O)Nc2ccc(Br)cc2/C=N/n2cnnc2)cc1	44.8*	-2.3	2.2	-19.3	39.5*	12.5*
O=C(Nc1ccc(F)cc1)C(CCc1ccccc1)N1CCN(c2cccc(C(F)(F)F)n2)CC1 (stereo not drawn)	5.8	11.9	·	5.0	·	·
CCc1nnc(NS(=O)(=O)c2ccc(NC(=S)NC(=O)c3cccnc3)cc2)s1	18.5	-3.3	3.4	7.0	·	·
CC(=O)Nc1ccc(S(=O)(=O)Nc2nc3ccccc3nc2Nc2cccc(O)c2)cc1	58.6*	15.4	-0.5	11.0	46.0*	11.8*
O=C1CC(=O)N(C2CCCCC2)C(=O)N1c1ccccc1S(=O)(=O)Oc1ccccc1	58.8*	3.3	-1.4	-7.2	26.0	8.0*
C=CCN=C1NC(CCc2ccccc2)C(C(=O)OC)=C(C)N1Cc1cccc(C(F)(F)F)c1 (stereo not drawn)	9.3	-8.1	·	9.7	·	·
CC(NC(=O)OCc1ccccc1)c1ccccc1 (stereo not drawn)	-5.4	-6.5	-2.6	-5.6	·	·
COc1ccc(OC)c(/C=C2\SC(=S)N(NS(=O)(=O)c3ccccc3)C2=O)c1	86.8*	2.9	4.0	-9.1	66.5*	29.9*
CC(=O)N1[C@@H](CO)[C@@H](c2ccc(-c3cccc(F)c3)cc2)[C@@H]1CNCC1CCC1	4.8	·	·	·	·	·
CCN(CC)S(=O)(=O)c1cc(NS(=O)(=O)c2cc(Cl)ccc2Cl)ccc1C	44.0*	-10.1	-3.6	-0.1	40.2*	11.7*
CSc1nc(=S)c2[nH]c(=S)[nH]c2[nH]1	64.6*	14.4	13.3	-7.1	67.6*	30.3*	DNA CAG DR=9.28*
O=C(O)c1ccc(C2(c3ccc(C(=O)O)cc3)OC(=O)c3ccccc32)cc1	-2.6	3.1	3.9	1.5	·	·
CC(=O)c1cc(-c2ccc(-c3ccccc3)c(F)c2)c(=O)n2c1CCC2	3.0	·	·	·	·	·
C=C(C)/C=C1/C(Cc2ccccc2)N(CC2CC2)C(=N)N1C(=O)OCc1ccccc1 (stereo not drawn)	1.0	·	·	·	·	·
CC1(C)CC[C@]2(C(=O)O[C@@H]3OC(CO)[C@@H](O)[C@H](O)[C@H]3O)CC[C@]3(C)C(=CCC4[C@@]5(C)CC[C@H](O[C@@H]6OC(C(=O)O)[C@@H](O)[C@H](O)[C@H]6O)C(C)(C)C5CC[C@]43C)[C@@H]2C1 (stereo partly drawn)	45.7*	-8.0	18.3	-3.0	45.0*	11.5*	DNA CAG DR=>29.9
SMILES	rCAG RNA binder	ASAP1 inh	NadD inh	ARFGAP1 inh	rCAG bind conf	DNA CAG counter	others
O=C(NC1CCCCN(Cc2ccc(Cl)cc2)C1=O)c1ccc(F)c(F)c1 (stereo not drawn)	1.9	·	·	·	·	·
COc1ccc(-c2nnc(SCC(=O)Nc3c(Cl)cc(Cl)cc3C(=O)O)o2)cc1	3.9	-14.9	-0.6	-17.6	·	·
CO[C@@H]1[C@@H](OC(N)=O)[C@@H](O)[C@H](Oc2ccc3c(O)c(NC(=O)c4ccc(O)c(CC=C(C)C)c4)c(=O)oc3c2C)OC1(C)C	50.4*	-9.2	2.1	-7.8	56.3*	26.0*
Cc1ccc(-n2cccc2/C=C2/C(=N)N3C(=NC2=O)SN=C3S(C)(=O)=O)cc1	89.3*	-19.9	15.8	0.0	83.7*	49.5*
Cc1ccc(C(=O)O)cc1NC(=S)NC(=O)C(c1ccccc1)c1ccccc1	57.8*	-12.2	0.0	-9.9	38.3*	10.2*
Cc1cccc(NC(=O)NN(C(=O)c2ccccc2Cl)C(C)(C)C)c1	3.1	·	·	·	·	·
CCc1nc2ccc(C(=O)NCCOc3ccc(OC)cc3)cn2c1N(C)C(=O)Cc1ccccc1	-0.7	-2.2	5.2	13.4	·	·
CCN(CC)S(=O)(=O)c1cc(NS(=O)(=O)c2cccs2)ccc1C	5.8	-2.9	-5.1	-1.3	·	·
CC(C)=CCC/C(C)=C/CC/C(C)=C/CC/C(C)=C/CC1=C(C)C(=O)c2ccccc2C1=O	6.8	-1.7	8.9	2.2	·	·
O=C1OC(c2ccccc2)(c2cc(Br)c(O)c(Br)c2)c2ccccc21 (stereo not drawn)	49.8*	3.6	8.4	-17.6	57.1*	15.7*
Cc1ccc2nc(SCC(=O)NC3CCCC3)nc(=O)n2c1	-2.5	13.9	0.4	16.4	·	·
O=C(O)/C(=C\c1ccc(Cl)c([N+](=O)[O-])c1)c1ccc(S(=O)(=O)N2CCCCC2)s1	38.2*	1.3	20.2	-9.7	68.0*	29.4*
CC(C)C(OC(=O)c1cc2c(s1)CCCCC2)C(=O)NC(N)=O (stereo not drawn)	-1.0	3.0	0.0	5.0	·	·
CCCC1Nc2ccc(C(=O)O)cc2C2C=CCC12 (stereo not drawn)	·	·	9.1	·	·	·
CCc1nnc(NS(=O)(=O)c2ccc(NC(=S)NC(=O)c3ccc(F)cc3)cc2)s1	63.7*	-3.8	2.8	-6.4	52.0*	19.0*
O=C(NCCN1CCC(n2c(=O)[nH]c3ccccc32)CC1)c1ccc(F)c(F)c1	-3.0	-1.3	-5.0	2.8	·	·
N#Cc1c(SC(C(=O)O)c2ccccc2)nc2c(c1-c1cccs1)CCCC2 (stereo not drawn)	67.2*	-7.1	8.1	-10.0	74.3*	28.2*	DNA CAG DR=i
COc1ccc(Cl)cc1-n1c(=S)sc2c(=O)[nH]c(SCC(=O)NCC3CCCO3)nc21 (stereo not drawn)	41.1*	-5.0	4.4	6.7	30.9	6.6*
O=C(CCCN1C(=O)/C(=C/c2ccco2)SC1=S)Nc1ccccc1C(=O)O	87.6*	11.4	0.4	-15.8	83.4*	49.4*
